Data reported in ChEMBL document CHEMBL5329156, “Discovery and development of novel substituted monohydrazides as potent antifungal agents” (RSC Med Chem, 2023).
In brackets after ≈: the same amount, converted by molar mass. Activity calls are given as the source filed them. The rule behind the calls is not given here.

Legend:
[1] = test system: Candida albicans; experiment: Antifungal activity against itraconazole/fluconazole susceptible Candida albicans ATCC MYA-2876 assessed as fungal growth inhibition by double dilution method; type: functional
Outline: (§1)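 Broth microdilution after CLSI M27-A3/M38-A2 with minor modifications. A single colony was grown overnight in YPD at 35 °C with shaking at 200 rpm. Cells were mixed 1:1 with compound (final 0.06-31.3 µg/mL, from DMSO stocks) and incubated 48 h at 35 °C.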

[2] = test system: Candida albicans; experiment: Antifungal activity against itraconazole/fluconazole resistant Candida albicans ATCC 90819 assessed as fungal growth inhibition by double dilution method; type: functional; outline: as §1
[3] = test system: Candida albicans; experiment: Antibiofilm activity against Candida albicans ATCC 10231 assessed as reduction in biofilm production at 1.96 to 3.9 microg/ml by biofilm formation assay; type: functional, organism-based; conditions: dose 1.96-3.9 µg/ml
[4] = test system: Candida duobushaemulonii; experiment: Antifungal activity against Candida duobushaemulonii AR Bank # 391 assessed as fungal growth inhibition by double dilution method; type: functional; conditions: Candidozyma duobushaemuli
Outline: (§2)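 Broth microdilution after CLSI M27-A3/M38-A2 with minor changes. Single colony grown overnight in YPD at 35 °C, 200 rpm. Compound final range 0.06-31.3 µg/mL; incubated 48 h at 35 °C.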

[5] = test system: Aspergillus nidulans; experiment: Antifungal activity against Aspergillus nidulans ATCC 38163 assessed as fungal growth inhibition by double dilution method; type: functional
[6] = test system: [Candida] auris; experiment: Antifungal activity against Candida auris AR Bank # 383 assessed as fungal growth inhibition by double dilution method; type: functional; conditions: Candidozyma auris; outline: as §2
[7] = test system: [Candida] auris; experiment: Antifungal activity against Candida auris AR Bank # 389 assessed as fungal growth inhibition by double dilution method; type: functional; conditions: Candidozyma auris; outline: as §2
[8] = test system: Candida albicans; experiment: Antifungal activity against itraconazole/fluconazole resistant Candida albicans ATCC MYA-1003 assessed as fungal growth inhibition by double dilution method; type: functional; outline: as §1
[9] = test system: [Candida] haemuloni; experiment: Antifungal activity against Candida haemulonii AR Bank # 393 assessed as fungal growth inhibition by double dilution method; type: functional; conditions: Candidozyma haemuli; outline: as §2
[10] = test system: Kodamaea ohmeri; experiment: Antifungal activity against Kodamaea ohmeri AR Bank # 396 assessed as fungal growth inhibition by double dilution method; type: functional; outline: as §2
[11] = test system: [Candida] auris; experiment: Antifungal activity against Candida auris AR Bank # 385 assessed as fungal growth inhibition by double dilution method; type: functional; conditions: Candidozyma auris; outline: as §2
[12] = test system: Saccharomyces cerevisiae; experiment: Antifungal activity against Saccharomyces cerevisiae AR Bank # 400 assessed as fungal growth inhibition by double dilution method; type: functional; outline: as §2
[13] = test system: [Candida] auris; experiment: Antifungal activity against Candida auris AR Bank # 388 assessed as fungal growth inhibition by double dilution method; type: functional; conditions: Candidozyma auris; outline: as §2
[14] = test system: HEK293; experiment: Cytotoxicity against human HEK-293 cells assessed as reduction in cell viability at 31.3 microg/ml; type: toxicity, cell-based; conditions: dose 31.3 µg/ml
Outline: (§3)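 Cells in DMEM with 10% FBS and 1% Pen/Strep, seeded at 10,000 cells/well and held overnight at 37 °C, 5% CO2. Compounds added at final 31.3-0.12 µg/mL (0.05% DMSO vehicle) for 24 h. Resazurin then added for 6 h; fluorescence read at ex 560/em 590. Triton X-100 1% as positive control; values normalized to vehicle. Run in quadruplicate.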

[15] = test system: [Candida] auris; experiment: Antifungal activity against Candida auris AR Bank # 381 assessed as fungal growth inhibition by double dilution method; type: functional; conditions: Candidozyma auris; outline: as §2
[16] = test system: Clavispora lusitaniae; experiment: Antifungal activity against Clavispora lusitaniae AR Bank # 398 assessed as fungal growth inhibition by double dilution method; type: functional; outline: as §2
[17] = test system: [Candida] auris; experiment: Antifungal activity against Candida auris AR Bank # 387 assessed as fungal growth inhibition by double dilution method; type: functional; conditions: Candidozyma auris; outline: as §2
[18] = test system: [Candida] auris; experiment: Antifungal activity against Candida auris AR Bank # 386 assessed as fungal growth inhibition by double dilution method; type: functional; conditions: Candidozyma auris; outline: as §2
[19] = test system: Nakaseomyces glabratus; experiment: Antifungal activity against Candida glabrata ATCC 2001 assessed as fungal growth inhibition by double dilution method; type: functional; outline: as §2
[20] = test system: Aspergillus fumigatus; experiment: Antifungal activity against Aspergillus fumigatus NRRL 6113 assessed as fungal growth inhibition by double dilution method; type: functional
[21] = test system: J774.A1; experiment: Cytotoxicity against J774A.1 cells assessed as reduction in cell viability at 31.3 microg/ml; type: toxicity, cell-based; conditions: mouse, dose 31.3 µg/ml; outline: as §3
[22] = test system: Aspergillus flavus; experiment: Antifungal activity against Aspergillus flavus ATCC MYA-3631 assessed as fungal growth inhibition by double dilution method; type: functional
[23] = test system: Candida duobushaemulonii; experiment: Antifungal activity against Candida duobushaemulonii AR Bank # 392 assessed as fungal growth inhibition by double dilution method; type: functional; conditions: Candidozyma duobushaemuli; outline: as §2
[24] = test system: Candida duobushaemulonii; experiment: Antifungal activity against Candida duobushaemulonii AR Bank # 394 assessed as fungal growth inhibition by double dilution method; type: functional; conditions: Candidozyma duobushaemuli; outline: as §2
[25] = test system: Candida albicans; experiment: Antifungal activity against Candida albicans ATCC 64124 assessed as fungal growth inhibition by double dilution method; type: functional; outline: as §1
[26] = test system: Saccharomyces cerevisiae; experiment: Antifungal activity against Saccharomyces cerevisiae AR Bank # 399 assessed as fungal growth inhibition by double dilution method; type: functional; outline: as §2
[27] = test system: Cryptococcus neoformans; experiment: Antifungal activity against Cryptococcus neoformans ATCC MYA-895 assessed as fungal growth inhibition by double dilution method; type: functional; outline: as §2
[28] = test system: Pichia kudriavzevii; experiment: Antifungal activity against Pichia kudriavzevii ATCC 6258 assessed as fungal growth inhibition by double dilution method; type: functional; outline: as §2
[29] = test system: Nakaseomyces glabratus; experiment: Antifungal activity against Candida glabrata ATCC 22019 assessed as fungal growth inhibition by double dilution method; type: functional; outline: as §2
[30] = test system: Candida albicans; experiment: Antifungal activity against itraconazole/fluconazole resistant Candida albicans ATCC MYA-1237 assessed as fungal growth inhibition by double dilution method; type: functional; outline: as §1
[31] = test system: Pichia kudriavzevii; experiment: Antifungal activity against Pichia kudriavzevii AR Bank # 397 assessed as fungal growth inhibition by double dilution method; type: functional; outline: as §2
[32] = test system: Aspergillus fumigatus; experiment: Antifungal activity against Aspergillus fumigatus NRRL 163 assessed as fungal growth inhibition by double dilution method; type: functional
[33] = test system: Candida albicans; experiment: Antifungal activity against Candida albicans ATCC 10231 assessed as fungal growth inhibition by double dilution method; type: functional; outline: as §2
[34] = test system: [Candida] haemuloni; experiment: Antifungal activity against Candida haemulonii AR Bank # 395 assessed as fungal growth inhibition by double dilution method; type: functional; conditions: Candidozyma haemuli; outline: as §2
[35] = test system: [Candida] auris; experiment: Antifungal activity against Candida auris AR Bank # 0390 assessed as fungal growth inhibition by double dilution method; type: functional; conditions: Candidozyma auris; outline: as §2
[36] = test system: Aspergillus terreus; experiment: Antifungal activity against Aspergillus terreus ATCC MYA-3633 assessed as fungal growth inhibition by double dilution method; type: functional
[37] = test system: [Candida] auris; experiment: Antifungal activity against Candida auris AR Bank # 382 assessed as fungal growth inhibition by double dilution method; type: functional; conditions: Candidozyma auris; outline: as §2
[38] = test system: Candida albicans; experiment: Antifungal activity against itraconazole/fluconazole susceptible Candida albicans ATCC MYA-2310 assessed as fungal growth inhibition by double dilution method; type: functional; outline: as §1
[39] = test system: [Candida] auris; experiment: Antifungal activity against Candida auris AR Bank # 0384 assessed as fungal growth inhibition by double dilution method; type: functional; conditions: Candidozyma auris; outline: as §2
[40] = test system: [Candida] auris; experiment: Antifungal activity against Candida auris AR Bank # 384 assessed as fungal growth inhibition by double dilution method; type: functional; conditions: Candidozyma auris; outline: as §2
[41] = test system: Aspergillus fumigatus; experiment: Antifungal activity against Aspergillus fumigatus NRRL 5109 assessed as fungal growth inhibition by double dilution method; type: functional
[42] = test system: [Candida] auris; experiment: Antifungal activity against Candida auris AR Bank # 390 assessed as fungal growth inhibition by double dilution method; type: functional; conditions: Candidozyma auris; outline: as §2

O=C(NNc1ccc(F)cc1)c1ccccn1
MIC [1]: 3.9 µg/mL (≈ 16.9 µM) | MIC [2]: 0.98 µg/mL (≈ 4.24 µM) | Activity [3]: Active | MIC [4]: 0.49 µg/mL (≈ 2.12 µM) | MIC [5]: 0.49 µg/mL (≈ 2.12 µM) | MIC [6]: 1.95 µg/mL (≈ 8.43 µM) | MIC [7]: 0.49 µg/mL (≈ 2.12 µM) | MIC [8]: 0.49 µg/mL (≈ 2.12 µM) | MIC [9]: 0.24 µg/mL (≈ 1.04 µM) | MIC [10]: 0.24 µg/mL (≈ 1.04 µM) | MIC [11]: 0.98 µg/mL (≈ 4.24 µM) | MIC [12]: 1.95 µg/mL (≈ 8.43 µM) | MIC [13]: 0.98 µg/mL (≈ 4.24 µM) | Activity [14]: Non-Toxic | MIC [15]: 0.98 µg/mL (≈ 4.24 µM) | MIC [16]: 1.95 µg/mL (≈ 8.43 µM) | MIC [17]: 0.98 µg/mL (≈ 4.24 µM) | MIC [18]: 0.49 µg/mL (≈ 2.12 µM) | MIC [19]: 1.95 µg/mL (≈ 8.43 µM) | MIC [20]: 15.6 µg/mL (≈ 67.5 µM) | Activity [21]: Non-Toxic | MIC [22]: 31.3 µg/mL (≈ 135 µM) | MIC [23]: 0.49 µg/mL (≈ 2.12 µM) | MIC [24]: 0.24 µg/mL (≈ 1.04 µM) | MIC [25]: 0.98 µg/mL (≈ 4.24 µM) | MIC [26]: 3.9 µg/mL (≈ 16.9 µM) | MIC [27]: 0.24 µg/mL (≈ 1.04 µM) | MIC [28]: 0.12 µg/mL (≈ 0.519 µM) | MIC [29]: 1.95 µg/mL (≈ 8.43 µM) | MIC [30]: 1.95 µg/mL (≈ 8.43 µM) | MIC [31]: 0.24 µg/mL (≈ 1.04 µM) | MIC [32]: 31.3 µg/mL (≈ 135 µM) | MIC [33]: 0.12 µg/mL (≈ 0.519 µM) | MIC [34]: 0.12 µg/mL (≈ 0.519 µM) | MIC [35]: 0.98 µg/mL (≈ 4.24 µM) | MIC [36]: 1.95 µg/mL (≈ 8.43 µM) | MIC [37]: 1.95 µg/mL (≈ 8.43 µM) | MIC [38]: 1.95 µg/mL (≈ 8.43 µM) | MIC [39]: 3.9 µg/mL (≈ 16.9 µM) | MIC [40]: 3.9 µg/mL (≈ 16.9 µM) | MIC [41]: 7.8 µg/mL (≈ 33.7 µM) | MIC [42]: 0.98 µg/mL (≈ 4.24 µM)

O=C(NNc1ccc(Cl)cc1)c1ccccn1
MIC [1]: 1.95 µg/mL (≈ 7.87 µM) | MIC [2]: 0.24 µg/mL (≈ 0.969 µM) | Activity [3]: Active | MIC [4]: 0.98 µg/mL (≈ 3.96 µM) | MIC [5]: 0.49 µg/mL (≈ 1.98 µM) | MIC [6]: 1.95 µg/mL (≈ 7.87 µM) | MIC [7]: 0.98 µg/mL (≈ 3.96 µM) | MIC [8]: 0.98 µg/mL (≈ 3.96 µM) | MIC [9]: 0.49 µg/mL (≈ 1.98 µM) | MIC [10]: 0.24 µg/mL (≈ 0.969 µM) | MIC [11]: 1.95 µg/mL (≈ 7.87 µM) | MIC [12]: 0.98 µg/mL (≈ 3.96 µM) | MIC [13]: 1.95 µg/mL (≈ 7.87 µM) | MIC [15]: 1.95 µg/mL (≈ 7.87 µM) | MIC [16]: 0.98 µg/mL (≈ 3.96 µM) | MIC [17]: 1.95 µg/mL (≈ 7.87 µM) | MIC [18]: 0.98 µg/mL (≈ 3.96 µM) | MIC [19]: 1.95 µg/mL (≈ 7.87 µM) | MIC [20]: 15.6 µg/mL (≈ 63 µM) | MIC [22]: 31.3 µg/mL (≈ 126 µM) | MIC [23]: 0.98 µg/mL (≈ 3.96 µM) | MIC [24]: 0.4 µg/mL (≈ 1.61 µM) | MIC [25]: 0.98 µg/mL (≈ 3.96 µM) | MIC [26]: 0.98 µg/mL (≈ 3.96 µM) | MIC [27]: 0.49 µg/mL (≈ 1.98 µM) | MIC [28]: 1.95 µg/mL (≈ 7.87 µM) | MIC [29]: 3.9 µg/mL (≈ 15.7 µM) | MIC [30]: 0.98 µg/mL (≈ 3.96 µM) | MIC [31]: 0.24 µg/mL (≈ 0.969 µM) | MIC [32]: > 31.3 µg/mL | MIC [33]: 0.12 µg/mL (≈ 0.484 µM) | MIC [34]: 0.12 µg/mL (≈ 0.484 µM) | MIC [35]: 1.95 µg/mL (≈ 7.87 µM) | MIC [36]: 3.9 µg/mL (≈ 15.7 µM) | MIC [37]: 3.9 µg/mL (≈ 15.7 µM) | MIC [38]: 0.98 µg/mL (≈ 3.96 µM) | MIC [39]: 1.95 µg/mL (≈ 7.87 µM) | MIC [40]: 1.95 µg/mL (≈ 7.87 µM) | MIC [41]: 7.8 µg/mL (≈ 31.5 µM) | MIC [42]: 1.95 µg/mL (≈ 7.87 µM)
